From ChEMBL document CHEMBL1138921, “Discovery of 3,5-bis(trifluoromethyl)benzyl L-arylglycinamide based potent CCR2 antagonists” (Bioorg Med Chem Lett, 2006) come the findings set out here.

Each structure is given as a SMILES string.

The target of data set [1] is Substance-P receptor (Homo sapiens, UniProt P25103). As to the kind of experiment: Binding affinity to human NK1 receptor.
Data set [2] deals with C-C chemokine receptor type 5 (Homo sapiens, UniProt P51681).
The target in data set [3] is T1, C-C chemokine receptor type 3 (Homo sapiens) (UniProt P51677).
T1 sequence (whole entry): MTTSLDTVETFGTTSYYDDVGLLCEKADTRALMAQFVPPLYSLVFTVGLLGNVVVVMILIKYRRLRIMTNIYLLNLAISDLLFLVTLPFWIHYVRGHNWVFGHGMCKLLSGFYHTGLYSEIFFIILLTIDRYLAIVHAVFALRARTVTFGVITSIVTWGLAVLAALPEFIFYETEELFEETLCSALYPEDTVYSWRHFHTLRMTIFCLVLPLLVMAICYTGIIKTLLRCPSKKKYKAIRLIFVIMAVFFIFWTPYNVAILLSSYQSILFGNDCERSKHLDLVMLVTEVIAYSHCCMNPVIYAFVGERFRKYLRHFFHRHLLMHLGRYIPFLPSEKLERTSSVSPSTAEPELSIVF
As to the kind of experiment: (§1) Binding affinity to CCR3.

Data set [4] has as its target T2, C-C chemokine receptor type 3 (Homo sapiens, UniProt P51677).
T2 sequence (P51677 whole entry): T1 sequence (whole entry)
The description is as §1.

In data set [5] the target is T3, Substance-K receptor (Homo sapiens) (UniProt P21452).
T3 sequence (whole entry): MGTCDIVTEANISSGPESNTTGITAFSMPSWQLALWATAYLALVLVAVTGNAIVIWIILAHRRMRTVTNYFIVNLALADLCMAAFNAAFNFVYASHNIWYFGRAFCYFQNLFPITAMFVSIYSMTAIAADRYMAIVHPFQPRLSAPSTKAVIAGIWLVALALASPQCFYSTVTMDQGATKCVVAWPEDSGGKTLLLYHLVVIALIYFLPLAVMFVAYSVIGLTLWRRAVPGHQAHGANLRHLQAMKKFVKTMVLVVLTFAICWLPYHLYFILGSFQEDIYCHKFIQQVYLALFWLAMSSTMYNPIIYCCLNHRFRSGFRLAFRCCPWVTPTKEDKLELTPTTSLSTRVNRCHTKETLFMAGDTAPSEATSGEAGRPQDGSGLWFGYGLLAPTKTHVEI
Nature of the data set: (§2) Binding affinity to human NK2 receptor.

Data set [6] has as its target T4, Substance-K receptor (Homo sapiens, UniProt P21452).
T4 sequence (P21452 whole entry): T3 sequence (whole entry)
The description is as §2.

The target in data set [7] is T5, C-C chemokine receptor type 4 (Homo sapiens, UniProt P51679).
T5 sequence (P51679 whole entry): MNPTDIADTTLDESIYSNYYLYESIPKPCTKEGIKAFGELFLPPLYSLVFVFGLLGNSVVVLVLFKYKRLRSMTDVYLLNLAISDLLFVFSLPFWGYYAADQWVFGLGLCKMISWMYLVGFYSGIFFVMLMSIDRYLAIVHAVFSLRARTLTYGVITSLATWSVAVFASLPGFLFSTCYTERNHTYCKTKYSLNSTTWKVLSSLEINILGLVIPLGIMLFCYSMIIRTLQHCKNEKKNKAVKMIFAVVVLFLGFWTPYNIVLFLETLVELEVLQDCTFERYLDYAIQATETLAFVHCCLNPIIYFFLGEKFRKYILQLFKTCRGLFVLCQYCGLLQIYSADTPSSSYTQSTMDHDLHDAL
As to the kind of experiment: (§3) Binding affinity to CCR4.

The target of data set [8] is T6, C-C chemokine receptor type 4 (Homo sapiens) (UniProt P51679).
T6 sequence (whole entry): T5 sequence (P51679 whole entry)
Described as §3.

Data set [9] concerns the target C-C chemokine receptor type 8 (Homo sapiens, UniProt P51685). As to the kind of experiment: Binding affinity to CCR8.
Data set [10] is described as follows: Half life in rat. In kind it is ADME, organism-based. The settings on record: in vivo.
For data set [11], the target named is T7, C-C chemokine receptor type 2 (Homo sapiens, UniProt P41597). As to the kind of experiment: Displacement of [125I]MCP1 from human CCR2 expressed in CHO cells. The format is cell-based. The method, boiled down: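 Competition binding: CHO cells stably expressing human CCR2b (5 × 10⁴) incubated with ¹²⁵I-hMCP-1 (20–50 pM) plus varied unlabeled competitor, 60 min, room temperature, in 50 mM HEPES, 5 mM MgCl₂, 1 mM CaCl₂, pH 7.4. Ended by filtration through polyethyleneimine-soaked GF/B filters, washed with 25 mM HEPES pH 7.5/500 mM NaCl. Values given as IC₅₀ or % inhibition at 1 µM.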
T7 sequence (P41597 whole entry): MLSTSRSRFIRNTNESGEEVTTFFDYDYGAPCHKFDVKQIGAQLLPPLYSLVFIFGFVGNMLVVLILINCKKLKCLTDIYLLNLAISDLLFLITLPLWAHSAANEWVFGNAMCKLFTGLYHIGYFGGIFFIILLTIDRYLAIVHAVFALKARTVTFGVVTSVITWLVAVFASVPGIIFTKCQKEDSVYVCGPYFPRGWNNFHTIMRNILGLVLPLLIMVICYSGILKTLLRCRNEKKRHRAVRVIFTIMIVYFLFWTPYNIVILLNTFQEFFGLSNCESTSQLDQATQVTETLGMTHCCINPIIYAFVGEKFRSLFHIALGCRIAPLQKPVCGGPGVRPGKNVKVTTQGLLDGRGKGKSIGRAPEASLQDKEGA
(In general: Loss of bound radioactivity is the signal in a displacement assay; it reports binding, not function.)

A short description of data set [12]: Clearance in rat. In kind it is ADME, organism-based. The settings on record: in vivo.
The target in data set [13] is T7, C-C chemokine receptor type 2. Nature of the data set: Binding affinity to CCR2 in human monocytes. In kind it is cell-based. The method, boiled down:
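Competition binding on human monocytes (2 × 10⁵ cells) incubated with ¹²⁵I-hMCP-1 (20–50 pM; 2200 Ci/mmol) and a range of unlabeled competitor concentrations. Buffer: 50 mM HEPES, 5 mM MgCl₂, 1 mM CaCl₂, pH 7.4, for 60 min at room temperature. Stopped by filtration through PEI-presoaked GF/B filters, washed with 25 mM HEPES pH 7.5 / 500 mM NaCl. Reported as IC50.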

Data set [14] relates to Monocyte. As to the kind of experiment: Inhibition of MCP1-induced chemotaxis of human monocytes. The format is functional, cell-based. The method, boiled down: (§4)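 Human monocytes loaded with Calcein-AM in Hanks' buffer with 0.01% BSA, 37 °C, 30 min, then washed and resuspended in phenol red-free RPMI 1640 with 0.01% BSA. Migration toward MCP-1 measured in disposable 96-well chemotaxis plates (5.7 mm diameter wells), 1.5 × 10⁵ cells/well.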

Data set [15] concerns Rattus norvegicus. As to the kind of experiment: Systemic level in rat at 3 mg/kg, po. Details: dose 3 mg/kg, route oral. In kind it is ADME, organism-based. To be noted: in vivo. The gist of the method: (§5)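 Rats dosed orally at 3 mg/kg; drug levels in portal and systemic blood sampled at several time points to assess first-pass metabolism.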
Data set [16] can be described thus: Portal level in rat at 3 mg/kg, po after 1 hr. The format is ADME, organism-based. Details: dose 3 mg/kg, route oral. The settings on record: portal vein (blood or plasma not stated), read-out: Activity. The method, boiled down: as §5
Data set [17] concerns the target T7, C-C chemokine receptor type 2. Nature of the data set: Antagonist activity against CCR2 assessed as inhibition of MCP1-induced calcium flux in human monocytes. The format is functional, cell-based. (A change in cytosolic calcium serves as a functional read-out for many receptors and channels.)
Data set [18] can be described thus: Oral bioavailability in rat. To be noted: in vivo. The format is ADME, organism-based.
Data set [19] has as its target T8, Neuromedin-K receptor (Homo sapiens) (UniProt P29371).
T8 sequence (whole entry): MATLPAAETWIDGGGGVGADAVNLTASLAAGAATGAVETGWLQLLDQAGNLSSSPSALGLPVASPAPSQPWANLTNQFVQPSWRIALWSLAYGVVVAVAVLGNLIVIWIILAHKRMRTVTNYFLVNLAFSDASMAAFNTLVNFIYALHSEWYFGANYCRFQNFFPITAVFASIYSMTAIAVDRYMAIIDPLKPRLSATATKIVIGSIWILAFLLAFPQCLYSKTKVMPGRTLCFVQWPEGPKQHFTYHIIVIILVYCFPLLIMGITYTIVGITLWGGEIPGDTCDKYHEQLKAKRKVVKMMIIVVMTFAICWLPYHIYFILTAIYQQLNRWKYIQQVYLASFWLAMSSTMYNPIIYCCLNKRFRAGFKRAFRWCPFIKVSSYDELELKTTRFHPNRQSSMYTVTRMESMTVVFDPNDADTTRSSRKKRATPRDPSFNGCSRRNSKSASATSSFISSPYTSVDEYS
As to the kind of experiment: (§6) Binding affinity to human NK3 receptor.

In data set [20] the target is T9, Neuromedin-K receptor (Homo sapiens, UniProt P29371).
T9 sequence (P29371 whole entry): T8 sequence (whole entry)
The data set is described as §6.

Data set [21] deals with T10, C-C chemokine receptor type 1 (Homo sapiens, UniProt P32246).
T10 sequence (P32246 whole entry): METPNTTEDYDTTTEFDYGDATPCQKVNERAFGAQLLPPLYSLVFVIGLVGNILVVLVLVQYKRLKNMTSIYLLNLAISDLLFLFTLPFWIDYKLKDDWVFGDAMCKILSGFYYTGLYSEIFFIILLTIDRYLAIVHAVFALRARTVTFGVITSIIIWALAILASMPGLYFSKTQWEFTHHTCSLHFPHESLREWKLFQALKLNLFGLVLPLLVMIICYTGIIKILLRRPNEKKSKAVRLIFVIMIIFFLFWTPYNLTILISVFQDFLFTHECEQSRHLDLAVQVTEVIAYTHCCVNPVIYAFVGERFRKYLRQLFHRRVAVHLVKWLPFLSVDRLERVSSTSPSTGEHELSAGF
As to the kind of experiment: (§7) Binding affinity to CCR1.

Data set [22] concerns the target T11, C-C chemokine receptor type 1 (Homo sapiens) (UniProt P32246).
T11 sequence (whole entry): T10 sequence (P32246 whole entry)
The data set is described as §7.

Data set [23] has as its system Monocyte. Nature of the data set: Inhibition of MCP1-induced chemotaxis of human monocytes at 10 uM. In kind it is functional. The gist of the method: as §4

C-C chemokine receptor type 8, sequence (P51685 whole entry): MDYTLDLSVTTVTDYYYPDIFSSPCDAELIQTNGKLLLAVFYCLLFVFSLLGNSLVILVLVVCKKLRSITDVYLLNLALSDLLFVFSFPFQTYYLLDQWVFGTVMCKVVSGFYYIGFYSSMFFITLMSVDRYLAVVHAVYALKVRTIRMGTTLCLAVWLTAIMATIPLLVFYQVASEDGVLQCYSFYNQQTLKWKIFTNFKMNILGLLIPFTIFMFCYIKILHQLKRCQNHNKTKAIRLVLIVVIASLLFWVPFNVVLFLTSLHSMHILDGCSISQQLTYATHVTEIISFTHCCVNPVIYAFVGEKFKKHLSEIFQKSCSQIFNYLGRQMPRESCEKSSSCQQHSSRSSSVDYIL
Substance-P receptor, sequence (P25103 whole entry): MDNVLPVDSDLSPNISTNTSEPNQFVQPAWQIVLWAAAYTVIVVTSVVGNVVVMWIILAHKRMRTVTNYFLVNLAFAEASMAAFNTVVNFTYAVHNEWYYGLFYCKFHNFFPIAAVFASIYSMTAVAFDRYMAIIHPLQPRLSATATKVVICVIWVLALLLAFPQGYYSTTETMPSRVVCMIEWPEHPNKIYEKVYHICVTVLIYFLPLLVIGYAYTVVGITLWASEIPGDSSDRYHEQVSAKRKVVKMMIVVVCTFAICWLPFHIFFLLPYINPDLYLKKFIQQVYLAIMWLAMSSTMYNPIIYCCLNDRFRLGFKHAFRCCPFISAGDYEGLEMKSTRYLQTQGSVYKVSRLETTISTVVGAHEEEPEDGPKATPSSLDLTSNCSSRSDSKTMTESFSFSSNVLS
C-C chemokine receptor type 5, sequence (P51681 whole entry): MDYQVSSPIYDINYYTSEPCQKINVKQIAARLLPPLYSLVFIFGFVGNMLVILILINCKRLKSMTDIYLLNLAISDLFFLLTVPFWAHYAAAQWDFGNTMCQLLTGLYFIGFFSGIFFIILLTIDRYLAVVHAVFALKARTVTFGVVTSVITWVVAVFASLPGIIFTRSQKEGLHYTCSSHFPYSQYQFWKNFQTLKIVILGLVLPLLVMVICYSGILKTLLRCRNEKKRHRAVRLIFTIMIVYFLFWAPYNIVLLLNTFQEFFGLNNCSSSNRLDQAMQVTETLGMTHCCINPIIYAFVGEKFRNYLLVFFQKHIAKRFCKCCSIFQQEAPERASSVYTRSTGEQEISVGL

For `O=C(NCc1cc(C(F)(F)F)cc(C(F)(F)F)c1)[C@@H](NCCN1CCCCC1)c1ccsc1`, the Activity in [1] was 31%; in [3], 2%; in data set [5] it was 20%; in [8], 6%; in data set [9] it was 15%; in data set [15], under 20 ng/mL. The Activity in data set [19] is 10%; in data set [22], -19%. In addition, the IC50 in data set [1] is over 100 nM; in [2] it was over 1000 nM; in [4], over 1000 nM; in [6], over 1000 nM; in data set [7] it was over 2000 nM; in data set [9] it was over 1000 nM. Moreover, the IC50 in [11] is 39 nM; in data set [13], 30 nM; in data set [14], 9.6 nM; in data set [17], 50 nM; in data set [20], over 1000 nM; in [21], over 1000 nM. The molecule further had a half-life in [10] of 1.8 h. In data set [12], this molecule yielded a clearance of 80 mL/min/kg. The concentration at 1 h in data set [16] is over 300 ng/mL. The same molecule showed a bioavailability in data set [18] of 4.5%.
Molecule `CN(CCN1CCCCC1)c1ccc(-c2nc3cc(Cl)c(Cl)cc3[nH]2)cc1` had an inhibition at 10 µM in data set [23] of 100%.

One may read the IC50 as the concentration that inhibits the measured activity by half. By half-life is commonly meant the time in which the quantity being followed falls by half. Lower therefore signals fast loss. One may read the clearance as the volume of plasma or blood freed of the substance per unit of time. Higher therefore signals a high capacity for elimination. The term bioavailability denotes the share of a dose that reaches the circulation, judged against a reference dose that is usually intravenous. A high value points to good availability. The inhibition is the change of the read-out against control, counted positive when it falls. A high value points to strong suppression.
